How the values were obtained:
MT4 = assay: Tested in vitro against MT-4 cells using MTT assay; format: functional; details: Homo sapiens
Method in brief: (§1)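 MT-4 cells (2 × 10⁴/mL) infected with 100 TCID₅₀ HIV-1_LAI, grown with drug dilution series 7 days at 37 °C. MTT added, 2 h at 37 °C, formazan dissolved in acidified 2-propanol with 4% Triton X-100, absorbance at 570 nm. Triplicates. EC₅₀ is concentration suppressing HIV-1 replication by 50%. SI calculated as CC₅₀/EC₅₀.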

HeLa [1] = assay: (§2) Tested in vitro against HIV-1 104pre from HeLa-CD4-[…]-beta gal-cells using MAGI assay; format: functional, cell-based; details: Homo sapiens
Method in brief: (§3)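 HeLa-CD4-LTR-β-gal indicator cells seeded at 10⁴ cells/well, cultured 24 h, then exposed to HIV-1_104pre at 30 TCID₅₀ for 2 h at 37 °C. Drug series added 2 h before or 2 h after virus, kept present without washing. At 48 h cells fixed (1% formaldehyde, 0.2% glutaraldehyde in PBS), X-Gal stained, blue infected cells counted under microscope.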

[2] = biological target: Human immunodeficiency virus type 1 reverse transcriptase (Human immunodeficiency virus 1) (UniProt Q72547); assay: Selectivity index expressed as CC50/EC50; format: functional; method in brief: as §1
HeLa [3] = assay: as §2; format: functional, cell-based, human immunodefficiency virus type 1; details: Homo sapiens; method in brief: as §3

Compound | CC50 (MT4) | EC50 (HeLa [1]) | SI [2] | EC50 (HeLa [3])
C#C[C@]1(CO)O[C@@H](n2cc(I)c(=O)[nH]c2=O)C[C@@H]1O | > 260000 nM | 360 nM | > 765 | 
C#C[C@]1(CO)O[C@@H](n2cc(Br)c(N)nc2=O)C[C@@H]1O | > 100000 nM |  |  | 
C#C[C@]1(CO)O[C@@H](n2cc(F)c(N)nc2=O)C[C@@H]1O | > 100000 nM | 2 nM | > 3330 | 
C#C[C@]1(CO)O[C@@H](n2cc(C)c(=O)[nH]c2=O)C[C@@H]1O | > 380000 nM | 400 nM | > 623 | 
C#C[C@]1(CO)O[C@@H](n2cc(I)c(N)nc2=O)C[C@@H]1O | > 100000 nM |  |  | 
C#C[C@]1(CO)O[C@@H](n2cc(F)c(=O)[nH]c2=O)C[C@@H]1O | 3400 nM |  |  | 
C#C[C@]1(CO)O[C@@H](n2cc(CC)c(=O)[nH]c2=O)C[C@@H]1O | > 360000 nM |  |  | 
C#C[C@]1(CO)O[C@@H](n2cc(Cl)c(=O)[nH]c2=O)C[C@@H]1O | 81700 nM |  | 13.6 | 
Cc1cn([C@H]2C[C@H](N=[N+]=[N-])[C@@H](CO)O2)c(=O)[nH]c1=O [ZIDOVUDINE] | > 100000 nM | 2 nM | > 2630 | 
C#C[C@]1(CO)O[C@@H](n2cnc3c(N)nc(N)nc32)C[C@@H]1O | 820 nM | 1.9 nM | 2730 | 
C#C[C@]1(CO)O[C@@H](n2ccc(N)nc2=O)C[C@@H]1O |  | 0.96 nM | 192 | 
C#C[C@]1(CO)O[C@@H](n2cnc3c(=O)[nH]c(N)nc32)C[C@@H]1O | 1500 nM |  | 1070 | 7.1 nM
C#C[C@]1(CO)O[C@@H](n2cc(C)c(N)nc2=O)C[C@@H]1O | 700 nM | 5.7 nM | 63 | 
C#C[C@]1(CO)O[C@@H](n2cc(Cl)c(N)nc2=O)C[C@@H]1O | > 100000 nM |  |  | 
C#C[C@]1(CO)O[C@@H](n2cnc3c(N)ncnc32)C[C@@H]1O | 11700 nM | 6.8 nM | 975 | 
C#C[C@]1(CO)O[C@@H](n2cnc3c(O)ncnc32)C[C@@H]1O | 216000 nM | 830 nM | 14.4 | 
C#C[C@]1(CO)O[C@@H](n2ccc(=O)[nH]c2=O)C[C@@H]1O | > 100000 nM |  |  | 
C#C[C@]1(CO)O[C@@H](n2cc(Br)c(=O)[nH]c2=O)C[C@@H]1O | > 100000 nM |  | > 44 | 
C#C[C@]1(CO)O[C@@H](n2cnc3cncnc32)C[C@@H]1O | > 380000 nM | 132000 nM | > 3.2 | 
